Experimental data reported in PMC6543826 (Bioorganic chemistry, 2018).
Where “and” joins values, the source holds several entries; their conditions need not be identical. Equal entries are not always repeated. Where two headings read alike, the source gives them in different places.

Experiments:
M14 = assay: cells; assay type: cell-based; conditions: M14, 10^−5 M, 48 h
OVCAR-4 = assay: cells; assay type: cell-based; conditions: OVCAR-4, 10^−5 M, 48 h
[1] = test system: NCI-60 panel of tumor cell lines; conditions: for Average G%: average over tested NCI-60 cell lines, 10^−5 M (10 μM), 48 h
UACC-62 = assay: cells; assay type: cell-based; conditions: UACC-62, 10^−5 M, 48 h
HOP-92 = assay: cells; assay type: cell-based; conditions: HOP-92, 10^−5 M, 48 h
UO-31 = assay: cells; assay type: cell-based; conditions: UO-31, 10^−5 M, 48 h
OVCAR-8 = assay: cells; assay type: cell-based; conditions: OVCAR-8, 10^−5 M, 48 h
SW-620 = assay: cells; assay type: cell-based; conditions: SW-620, 10^−5 M, 48 h
ERK2 = ERK2 (Rattus norvegicus, UniProt P63086); assay: in vitro radioactive kinase assay, Ets-1 phosphorylation by ERK2; assay type: biochemical
Sequence of ERK2 (P63086 whole entry): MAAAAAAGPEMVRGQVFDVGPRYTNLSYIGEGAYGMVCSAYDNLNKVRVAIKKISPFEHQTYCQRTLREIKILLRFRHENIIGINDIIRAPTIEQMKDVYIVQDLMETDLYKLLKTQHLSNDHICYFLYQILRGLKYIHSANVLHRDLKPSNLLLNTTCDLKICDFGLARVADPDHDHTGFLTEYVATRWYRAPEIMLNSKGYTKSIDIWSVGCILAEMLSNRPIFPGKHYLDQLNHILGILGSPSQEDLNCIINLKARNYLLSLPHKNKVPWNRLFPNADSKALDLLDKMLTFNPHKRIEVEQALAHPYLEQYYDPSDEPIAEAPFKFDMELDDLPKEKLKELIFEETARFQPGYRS
Outline: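 Activated rat ERK2 (2 nM) was tested with His-Ets-1 (1–138) at 28–30 °C in HEPES pH 7.5 buffer with 11 mM MgCl2, BSA and 5% DMSO. Reactions were started with [γ-32P]ATP (10 or 100 μM).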

SF-268 = assay: cells; assay type: cell-based; conditions: SF-268, 10^−5 M, 48 h
BT-549 = assay: cells; assay type: cell-based; conditions: BT-549, 10^−5 M, 48 h
NCI-H322M = assay: cells; assay type: cell-based; conditions: 10^−5 M, 48 h
RXF 393 = assay: cells; assay type: cell-based; conditions: RXF 393, 10^−5 M, 48 h
ERK1 = ERK1 (Homo sapiens, UniProt P27361); assay: in vitro radioactive kinase assay, Ets-1 phosphorylation by ERK1; assay type: biochemical
Sequence of ERK1 (P27361 whole entry, species assumed): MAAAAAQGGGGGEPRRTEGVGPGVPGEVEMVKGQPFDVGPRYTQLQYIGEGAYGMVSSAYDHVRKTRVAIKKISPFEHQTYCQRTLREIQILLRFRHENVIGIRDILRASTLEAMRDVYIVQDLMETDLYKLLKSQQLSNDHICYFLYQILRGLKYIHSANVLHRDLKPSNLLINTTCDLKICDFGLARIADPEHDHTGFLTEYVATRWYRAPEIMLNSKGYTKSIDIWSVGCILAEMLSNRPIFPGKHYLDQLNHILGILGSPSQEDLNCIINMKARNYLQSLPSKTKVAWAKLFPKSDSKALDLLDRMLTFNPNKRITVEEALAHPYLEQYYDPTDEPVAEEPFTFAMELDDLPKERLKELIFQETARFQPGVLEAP
Outline: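 Radiometric assay at 28–30 °C in 25 mM HEPES pH 7.5, 50 mM KCl, 0.1 mM EDTA/EGTA, 2 mM DTT, 11 mM MgCl2, 10 μg mL−1 BSA and 5% DMSO (final). 2 nM activated ERK1 was used with 10 μM His-Ets-1 (1–138). Reactions were started with [γ-32P]ATP (10 or 100 μM). IC50 came from fitting rate versus inhibitor concentration to a hyperbolic decay equation.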

HCT-15 = assay: cells; assay type: cell-based; conditions: HCT-15, 10^−5 M, 48 h
KM 12 = assay: cells; assay type: cell-based; conditions: KM 12, 10^−5 M, 48 h
SF-295 = assay: cells; assay type: cell-based; conditions: SF-295, 10^−5 M, 48 h
T-47D = assay: cells; assay type: cell-based; conditions: T-47D, 10^−5 M, 48 h
NCI-H522 = assay: cells; assay type: cell-based; conditions: NCI-H522, 10^−5 M, 48 h
SN12C = assay: cells; assay type: cell-based; conditions: 10^−5 M, 48 h
IGROV1 = assay: cells; assay type: cell-based; conditions: IGROV1, 10^−5 M, 48 h
SK-OV-3 = assay: cells; assay type: cell-based; conditions: SK-OV-3, 10^−5 M, 48 h
MALME-3M = assay: cells; assay type: cell-based; conditions: MALME-3M, 10^−5 M, 48 h
SK-MEL-28 = assay: cells; assay type: cell-based; conditions: SK-MEL-28, 10^−5 M, 48 h
SNB-75 = assay: cells; assay type: cell-based; conditions: SNB-75, 10^−5 M, 48 h
NCI-H460 = assay: cells; assay type: cell-based; conditions: NCI-H460, 10^−5 M, 48 h
RPMI-8226 = assay: cells; assay type: cell-based; conditions: RPMI-8226, 10^−5 M, 48 h
MCF7 = assay: cells; assay type: cell-based; conditions: MCF7, 10^−5 M, 48 h
DU-145 = assay: cells; assay type: cell-based; conditions: DU-145, 10^−5 M, 48 h
U251 = assay: cells; assay type: cell-based; conditions: U251, 10^−5 M, 48 h
A549/ATCC = assay: cells; assay type: cell-based; conditions: A549/ATCC, 10^−5 M, 48 h
OVCAR-5 = assay: cells; assay type: cell-based; conditions: OVCAR-5, 10^−5 M, 48 h

Structure (SMILES)	Growth percent (G%) (M14) [%]	Growth percent (G%) (OVCAR-4) [%]	Average G% [1]	Growth percent (G%) (UACC-62) [%]	Growth percent (G%) (HOP-92) [%]	Growth percent (G%) (UO-31) [%]	Growth percent (G%) (OVCAR-8) [%]	Growth percent (G%) (SW-620) [%]	Growth percent (G%) (SF-268) [%]	Growth percent (G%) (BT-549) [%]	Growth percent (G%) (NCI-H322M) [%]	Growth percent (G%) (RXF 393) [%]	Growth percent (G%) (HCT-15) [%]	Growth percent (G%) (KM 12) [%]	Growth percent (G%) (SF-295) [%]	Growth percent (G%) (T-47D) [%]	Growth percent (G%) (NCI-H522) [%]	Growth percent (G%) (SN12C) [%]	Growth percent (G%) (IGROV1) [%]	Growth percent (G%) (SK-OV-3) [%]	also measured
O=C1c2ccccc2C(=O)c2c1oc1c2c(=O)[nH]c2ccccc21 [3a, Naphtho[2′,3′:4,5]furo[3,2-c]quinoline-6,7,12(5H)-trione]	73.38	−5.49	68% and 68.19%	88.73	71.42	60.44	35.61	89.23	91.30	73.94	89.28	97.24	44.70	66.22	92.71	22.52	54.81	70.40	55.11	104.46	NCI Cytotoxicity Screening Average G% ([1]; Table 4, 10 μM one-dose screen): 68%; effect of excess Ets-1 (100 μM) on inhibition of ERK2 (ERK2; 5 μM inhibitor, 100 μM vs 10 μM Ets-1, 100 μM ATP): did not rescue; IC50 (ERK2; ERK2 IC50, 100 μM ATP, 10 μM Ets-1): 10.2 ± 1.2 µM; IC50 (ERK2; ERK2 IC50 at 100 μM ATP /10mM Ets-1, Table 4, 100 μM ATP /10mM Ets-1): 10.2 ± 1.2 µM; IC50 (ERK1; ERK1 IC50, 100 μM ATP, 10 μM Ets-1): 9.12 ± 1.1 µM; IC50 (ERK1; IC50 towards inhibiting ERK, ERK isoform not given): ~9 µM; Growth percent (G%) (MALME-3M): 124.29%; Growth percent (G%) (SK-MEL-28): 112.03%; Growth percent (G%) (SNB-75): 112.98%; Growth percent (G%) (NCI-H460): 68.27%; Growth percent (G%) (RPMI-8226): 62.72%; Growth percent (G%) (MCF7): 48.82%; Growth percent (G%) (DU-145): 82.02%; Growth percent (G%) (U251): 79.04%; Growth percent (G%) (A549/ATCC): 97.18%; Growth percent (G%) (OVCAR-5): 102.37%
Cn1c(=O)c2c(=O)c3c4c(oc3oc2c2ccccc21)C(=O)c1ccccc1C4=O [5a, 5-Methyl-5H-naphthalen[2″,3″:4′,5′]furo[3′,2′:4′,5,6]pyrano [3,2-c]quinoline-6,7,8,13-tetraone]	98.25	97.38	95.45%	93.45	99.17	137.02	100.1	103.1	101.09	104.21	91.04	87.68	94.13	95.63	101.32	83.56	78.37	125.68	65.92	95.03	IC50 (ERK2; read-out: ERK2 IC50, 100 μM ATP, 10 μM Ets-1): 108 ± 12.2 µM; IC50 (ERK2; read-out: ERK2 IC50 at 100 μM ATP /10mM Ets-1, Table 4, 100 μM ATP /10mM Ets-1): > 100 µM; IC50 (ERK1; read-out: ERK1 IC50, 100 μM ATP, 10 μM Ets-1): 95 ± 10.9 µM; IC50 (ERK1; read-out: IC50 towards inhibiting ERK, ERK isoform not given): ≥ 100 µM; Growth percent (G%) (MALME-3M): 113.29%; Growth percent (G%) (SK-MEL-28): 107.21%; Growth percent (G%) (SNB-75): 101.36%; Growth percent (G%) (NCI-H460): 108.09%; Growth percent (G%) (RPMI-8226): 100.23%; Growth percent (G%) (MCF7): 76.73%; Growth percent (G%) (DU-145): 81.38%; Growth percent (G%) (U251): 104.35%; Growth percent (G%) (A549/ATCC): 85.17%; Growth percent (G%) (OVCAR-5): 102.02%
